# Assay outcomes from PubChem BioAssay.
# Shown are actives, neighbours in structure and some others; about 4.5% of the full set was active somewhere.
# MrgX1 PAM: allosterically activates human MrgX1 receptor signaling | AID 588675 | B-score at 10 µM | MrgX1-HEK293, Fluo-4 calcium flux, FDSS; active compounds read high | Q96LB2 | 310,000 tested, 0.63% active;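 active = plate-corrected calcium response at least 3 library SD above typical, normal starting fluorescence, not activating the receptor alone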;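 also: compound read alongside a low EC10 to EC30 dose of BAM8-22 agonist; peak minus trough fluorescence over baseline measured at the second addition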
# Target sequence (Q96LB2 whole entry, looked up): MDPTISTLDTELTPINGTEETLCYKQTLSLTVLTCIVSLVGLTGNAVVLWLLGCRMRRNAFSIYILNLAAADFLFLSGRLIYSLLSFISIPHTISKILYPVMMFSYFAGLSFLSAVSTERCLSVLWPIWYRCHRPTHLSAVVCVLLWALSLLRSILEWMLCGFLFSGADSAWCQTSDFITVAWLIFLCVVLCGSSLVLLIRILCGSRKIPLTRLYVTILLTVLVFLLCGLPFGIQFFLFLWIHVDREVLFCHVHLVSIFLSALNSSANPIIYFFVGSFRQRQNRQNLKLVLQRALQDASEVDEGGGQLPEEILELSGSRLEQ
# MrgX1 agonist: activates human MrgX1 receptor signaling. Q96LB2. B-score at 10 µM. 310,000 tested, 0.44% active. MrgX1-HEK293 cells, Fluo-4 calcium fluorescence, agonist mode; active compounds read high;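 active = calcium response B-score plate-corrected fluorescence ratio at least 3 library SD, with starting fluorescence B-score inside 5 SD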
#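 Material: MrgX1-expressing HEK293 cells; input: 15,000 cells per well; doses: test compound given as first of three sequential additions; schedule: overnight plating before 1 h dye loading; technique: Fluo-4 NW calcium-flux fluorescence, kinetic read; evaluation: baseline-normalised fluorescence change ratio, B-scored; control set: plate-wise positive and negative controls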
# RGS4 block: human RGS4 inhibition | P49798 | HEK293 M3R/RGS4 inducible, Fluo-4 calcium flux; active compounds read high; triggered by carbachol at its EC20 | B-score at 10 µM | 310,000 tested, 0.45% active | AID 463165;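 active = B-score, a plate-corrected calcium signal, over three deviations above library mean, with baseline fluorescence within five deviations of library mean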;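 also: RGS4 expression induced by doxycycline in cells with stable M3 receptor; B-score is computed from the integrated fluorescence ratio over baseline after carbachol; higher B-score means a larger calcium signal and so more RGS4 inhibition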
# Target sequence (P49798 whole entry, looked up): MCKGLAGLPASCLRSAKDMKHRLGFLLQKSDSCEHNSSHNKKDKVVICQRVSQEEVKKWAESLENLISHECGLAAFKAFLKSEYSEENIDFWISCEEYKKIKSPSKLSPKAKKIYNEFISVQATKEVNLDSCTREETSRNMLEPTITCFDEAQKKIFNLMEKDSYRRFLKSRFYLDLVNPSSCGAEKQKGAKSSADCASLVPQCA
# RGS4 pot: RGS4 potentiation or activation. HEK293 M3R/inducible RGS4, carbachol calcium flux Fluo4; active compounds read low. B-score at 10 µM. 310,000 tested, 0.92% active;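 active = B-score of the integrated calcium signal more than 4 SD below the library mean, with starting fluorescence not abnormally high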;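 also: negative B-score means reduced calcium response which marks RGS4 activation or potentiation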
#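 Detection: kinetic calcium fluorescence imaging with Fluo4-AM dye, 2 µM / Material: HEK293 cells with stable M3R and inducible RGS4 / Schedule: recording 10 s baseline at 1 Hz, 100 s post-agonist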
# PHOSPHO1 block: PHOSPHO1 (human) inhibition | 290,000 tested, 1.1% active | inhibition, % at 13.3 µM | recombinant PHOSPHO1, absorbance phosphatase assay; in the data active = inhibition above about 60%
# MrgX1 antagonist: antagonists of human MrgX1 receptor | Q96LB2 | MRGX1-HEK293 calcium flux, Fluo-4, BAM8-22 antagonism; active compounds read low | B-score at 10 µM | 310,000 tested, 1.3% active | AID 588676;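 active = calcium-response B-score plate-corrected more than 3 library SD below zero, starting fluorescence within 5 deviations, no agonist response on first addition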;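 also: peak minus trough fluorescence over baseline after final BAM8-22 challenge near maximal dose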
# RGS4 activ val: confirmation of RGS4 activators. 1,100 tested, 89% active. AID 602282. inhibition, % at 10 µM. HEK293 M3R/RGS4 inducible, carbachol calcium flux Fluo4. shares compounds with RGS4 pot;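 active = inhibition above 3 SD of the buffer control wells, cut at about 41% in these data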;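 also: signal is the integrated peak-minus-minimum Fluo4 fluorescence over baseline ratio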
# M3R Ca counter: RGS4 activator counter-screen hit in non-induced cells; shares compounds with RGS4 pot; HEK293 M3R non-induced RGS4, Fluo4 calcium flux; after carbachol challenge at its EC90; inhibition, % at 10 µM; 1,100 tested, 82% active;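 active = inhibition exceeding 3 SD of buffer-only control wells, cut at about 26% in these data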;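 also: percent drop in integrated peak-minus-baseline over baseline Fluo4 ratio after carbachol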
# * = called active by the depositor; i = inactive; nt = not tested or not shown.
SMILES,MrgX1 PAM,MrgX1 agonist,RGS4 block,RGS4 pot,PHOSPHO1 block,MrgX1 antagonist,RGS4 activ val,M3R Ca counter
CC(Nc1ccc2c(c1)OCCO2)C(=O)N1c2ccccc2CC1C (stereo not drawn),i,i,i,i,2,i,nt,nt
COc1cc(Cl)cc(/C=N/NC(N)=O)c1O,i,i,i,i,53,i,nt,nt
CCOc1cccc(C(=O)Nc2ccc3c(c2)OCCO3)c1,i,i,i,i,34,i,nt,nt
CN(C)c1ccc(/C=C(/NC(=O)c2ccccc2)C(=O)N2CCCC2)cc1,i,i,i,i,28,i,nt,nt
Cc1sc2ncn(CC(=O)NCC3COc4ccccc4O3)c(=O)c2c1S(=O)(=O)N1CCCCC1 (stereo not drawn),i,i,i,i,-28,i,nt,nt
COc1cc2c(cc1C1NC(=S)NC(C)=C1C(N)=O)CCCC2 (stereo not drawn),i,i,i,i,-3,i,nt,nt
Cc1cc(=O)oc2c(C(=O)/C=C/c3ccccc3)c(O)ccc12,i,i,i,i,-34,i,nt,nt
CCCCN(C)C(=O)c1cc2c(Cl)nc3ccccc3c2s1,i,i,i,-8.7*,47,i,59*,45*
COc1cc(/C=N/NC(N)=O)ccc1OCC(=O)Nc1cc(C)c(C)cc1Br,i,i,i,i,37,i,nt,nt
Cc1c(C=O)c2ccccn2c1C(=O)c1ccccc1,i,i,i,i,14,i,nt,nt
CCOC(=O)c1cc(C)nc(N2CCCCC2)c1C#N,i,i,i,-11*,19,i,0,0
COc1ccc(-c2csc3ncnc(N4CCN(S(=O)(=O)c5cccs5)CC4)c23)cc1,i,i,i,-8.2*,nt,i,42*,84*
CCOC(=O)C1(CCc2ccccc2)CCN(C(=O)C(C)n2cncn2)CC1 (stereo not drawn),i,i,i,i,35,i,nt,nt
CCCc1ncc(C(O)(c2ccccc2)c2ccccc2)n1C,i,i,i,-12*,4,i,93*,81*
COc1ccc(C(=O)c2sc3nc(C)cc(-c4cccs4)c3c2N)cc1OC,i,i,i,-8.7*,-15,i,83*,71*
COc1ccc(C2(CNC(=O)Cc3ccccc3)CCCC2)cc1OC,i,i,i,-8*,65*,i,0,0
CN(c1ccccc1)S(=O)(=O)c1cccc(C(=O)NCCc2c[nH]c3ccccc23)c1,i,i,i,-9.2*,nt,i,74*,48*
S=C(NCc1ccco1)N1CCN(C(c2ccccc2)c2ccccc2)CC1,i,i,i,-9.8*,15,i,66*,0
O=C1CCc2ccccc2N1,i,i,i,i,23,i,nt,nt
COCCNC(=O)CN1C(=O)COc2ccc(S(=O)(=O)N3CCCCCC3)cc21,i,i,i,i,24,i,nt,nt
CCc1ccc(CN2CCC(N3CCC(C(=O)N4CCCC4)CC3)CC2)o1,i,i,i,i,36,i,nt,nt
O=S(=O)(Nc1nc2ccccc2[nH]1)c1ccc(Cl)cc1,i,i,i,-9.4*,35,i,92*,90*
COc1ccc2nc3c(cc2c1)c(NC(=O)c1cccs1)nn3CC(C)C,i,i,i,-8.5*,16,i,86*,61*
Cc1scc(-c2n[nH]c(=S)n2Cc2ccccc2)c1C,i,i,i,-7.6*,-10,i,74*,84*
COc1ccccc1NC(=O)C(C)N(C)Cc1ccc(Cl)s1 (stereo not drawn),i,i,i,i,-94,i,nt,nt
SMILES,MrgX1 PAM,MrgX1 agonist,RGS4 block,RGS4 pot,PHOSPHO1 block,MrgX1 antagonist,RGS4 activ val,M3R Ca counter
CC(C)c1ccc(C(C)NC(=S)NC2CCCCC2)cc1 (stereo not drawn),i,i,i,i,38,i,nt,nt
Cc1ccc(NC(=S)NNC(=O)Cn2nc(C(F)F)cc2C(F)F)cc1,i,i,i,i,-3,i,nt,nt
CNC(=O)C1CC(=O)N(Cc2ccc3c(c2)OCO3)C(=Nc2ccc(OC)cc2)S1 (stereo not drawn),i,i,i,-11*,21,i,0,0
CN(CC(=O)NC1CCN(Cc2ccccc2)CC1)S(=O)(=O)c1ccc2c(c1)c(=O)n(C)c(=O)n2C,i,i,i,-9.4*,-3,i,76*,47*
Cn1c(=O)n(CCOc2ccccc2Cl)c2ccccc21,i,i,i,-7.8*,11,i,88*,40*
Cc1cc(C)c(S(=O)(=O)Nc2ccc3c(c2)CCC3)c(C)c1,i,i,i,-10*,9,i,92*,74*
CC1CC(C)CN(CCCNC(=O)Cn2ncc3c(=O)oc4ccccc4c32)C1 (stereo not drawn),i,i,i,i,-13,i,nt,nt
CCOC(=O)N1CCN(c2ccnc3cc(Cl)ccc23)CC1,i,i,i,-13*,24,i,92*,95*
CCCCCCOc1ccc(-c2ccc(C#N)cn2)cc1,i,i,i,-7.9*,-24,i,71*,84*
O=[N+]([O-])c1ccccc1S(=O)(=O)N1CCN(c2ccccc2)CC1,i,i,i,i,19,i,nt,nt
Cc1cccc(NS(=O)(=O)c2cc(C(=O)N3CCc4ccccc4C3)ccc2Cl)c1C,i,i,i,-8.1*,12,i,82*,30*
Cc1ccc(-c2csc(=Nc3cccnc3)n2CCCn2ccnc2)cc1C,i,i,i,-8.8*,18,i,92*,93*
CC1CCN(c2ccccc2NC(=O)c2ccc(Br)o2)CC1,i,i,i,-9.4*,37,i,54*,0
COc1ccccc1NC(=O)c1ccccc1Oc1ccccc1,i,i,i,-9.2*,29,-5.9*,86*,50*
Cc1ccc(C)c(NC(=O)Cc2nc(CCl)cs2)c1,i,i,i,i,-2,i,nt,nt
